# From PubChem
# Sampled rows, rich in hits. Any-hit rate of the full collection: about 4.7%.
# Jurkat NFkB inh: lowers PMA/ionomycin-induced NF-kB signal in Jurkat cells; PMA/ionomycin-induced NF-kB luciferase reporter, luminescence; inhibition, % at 4 µM; 330,000 tested, 0.53% active; AID 435003; in the data active = inhibition above about 50%
# 697 NFkB inh: inhibitors of the PMA/ionomycin-induced NF-kB reporter in 697 B cells; 330,000 tested, 0.33% active; AID 435022; 697 B-cell NF-kB luciferase reporter, 16 h; inhibition, % at 4 µM; in the data active = inhibition above about 35%
# VIM-2 inhibitor: blocks Pseudomonas aeruginosa VIM-2 metallo-beta-lactamase. purified VIM-2, nitrocefin hydrolysis, epi-absorbance fluorescence. inhibition, % at 5.6 µM. 290,000 tested, 0.89% active;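 active = inhibition above the mean of all tested compounds plus 3 SD, cutoff set per screening run, cut at about 7.5% in these data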;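 also: red hydrolysis product quenches plate fluorescence so inhibitors raise well fluorescence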
# Mdm2 MdmX PPI: inhibitors of human Mdm2/MdmX interaction | inhibition, % at 8 µM | O15151+Q00987 | 330,000 tested, 3% active | SaOS-2 split-luciferase Mdm2/MdmX complementation, luminescence;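 active = inhibition of at least 50% at 8 µM in the primary screen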
# IMP-1 inhibitor: inhibitors of Pseudomonas aeruginosa IMP-1 metallo-beta-lactamase; inhibition, % at 5.6 µM; 290,000 tested, 0.45% active; AID 1556; purified IMP-1, nitrocefin hydrolysis, epi-absorbance fluorescence;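 active = inhibition above the mean plus 3 SD of all compounds in the same screening run, cut at about 4.5% in these data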
#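 assay system = purified recombinant IMP-1 metallo-beta-lactamase enzyme | schedule = 15 min preincubation plus 25 min reaction at 25 °C | signal = Epi-absorbance fluorescence, 480 nm excitation, 530 nm emission | read-out basis = percent inhibition from optical density relative to buffer-blank wells | controls = IMP-1 with DMSO as 0%, enzyme-free DMSO as 100%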
# aSyn UTR inh: MLPCN primary screen, SNCA 5' untranslated region; alpha-synuclein 5'UTR reporter, inhibitor activity; inhibition, % (tested at 7.5 µM); 300,000 tested, 0.82% active; in the data active = inhibition above about 60%;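 also: H4 neuroglioblastoma cells stably carrying SNCA 5'UTR luciferase fusion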
# Jurkat NFkB conf: inhibitors of the PMA/ionomycin-induced NF-kB reporter in Jurkat cells, retest | shares compounds with Jurkat NFkB inh | Jurkat NF-kB luciferase, 16 h | inhibition, % at 4 µM | 2,700 tested, 27% active;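 active = inhibition reaching about 45% at 4 µM in either replicate, limit read from the data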
# 697 NFkB conf: lowers PMA/ionomycin-induced NF-kB signal in 697 B cells | shares compounds with 697 NFkB inh | 697 B-cell NF-kB luciferase, 16 h | inhibition, % at 4 µM | 2,000 tested, 35% active; in the data active = inhibition mostly above about 28%, no sharp cut-off; inactive = mostly below about 22%
# Hits are given with their value; . = inactive; / = not tested or not shown.
SMILES,Jurkat NFkB inh,697 NFkB inh,VIM-2 inhibitor,Mdm2 MdmX PPI,IMP-1 inhibitor,aSyn UTR inh,Jurkat NFkB conf,697 NFkB conf
Fc1ccc(-c2noc(-c3ccc4c(c3)CCO4)n2)cc1,.,.,.,.,.,.,/,.
CCOC(=O)c1c(NC(=S)NCC2CCCO2)sc(C)c1C (configuration not stated),.,.,.,.,.,.,/,/
O=C(Nc1nc2ccccc2s1)c1ccc([N+](=O)[O-])o1,.,.,.,.,.,.,/,/
CC(Sc1nnc(N)s1)c1ccccc1Cl (configuration not stated),.,.,.,.,.,.,/,/
CC[C@]12c3[nH]c4ccc(OC)cc4c3CCN1C(=O)C(CC(=O)NCC13CC4CC(CC(C4)C1)C3)C[C@@H]2C(=O)N1CCN(C(=O)C2CC2)CC1 (some centres not stated),/,.,/,.,/,/,/,/
COc1cccc(C(=O)Nc2nc3ccccc3s2)c1,.,.,.,.,.,.,.,.
N/C(=N\OC(=O)c1ccc(Br)cc1)c1cccc([N+](=O)[O-])c1,.,.,.,.,.,.,/,/
COc1ccc(NC(=O)c2cc(-c3ccccc3Cl)on2)cc1OC,.,.,.,.,.,.,/,/
O=C(N[C@@H](Cc1c[nH]c2ccccc12)C(=O)O)C1CCN(S(=O)(=O)c2ccc(Cl)cc2)CC1,.,.,.,.,.,.,/,/
C[C@@H]1C=C(C(=O)NCc2nc3ccccc3[nH]2)O[C@H](OCCCCO)C1,.,.,/,.,/,.,/,/
Cn1cccc1/C=C1\CCc2ccccc2C1=O,.,.,.,.,.,.,.,.
CCc1ccc(-c2nc(CS(=O)CC(=O)NCc3ccco3)c(C)o2)cc1 (configuration not stated),50.6,36.1,.,.,.,.,55.8,34.6
Cc1ccc(C)c(OC(C)C(=O)Nc2nccs2)c1 (configuration not stated),.,.,.,.,.,.,/,/
CCOc1ccc2nc(NC(=S)N(C)C)sc2c1,.,.,.,.,.,.,.,.
CC1CCCN(c2c([N+](=O)[O-])cc(C(=O)O)cc2[N+](=O)[O-])C1 (configuration not stated),.,.,.,.,.,.,/,/
O=C(c1ccoc1)N1CCC2(CC1)Oc1ccc(Cl)cc1C(=O)C21CC(c2ccc(Cl)cc2)=NO1 (configuration not stated),.,.,/,.,/,.,/,/
CCC1CN(C)C2Cc3c([nH]c4ccccc34)C(=O)CC1C2C(=O)OC (configuration not stated),.,.,.,.,.,.,/,/
O=C(Nc1ccc2ccccc2c1)c1ccc(Cl)cc1Cl,.,.,.,.,.,.,.,.
O=C(Nc1ccc2oc(=O)ccc2c1)c1ccc(-c2cccc(Cl)c2)o1,.,.,.,.,.,.,/,/
C=CCNC(=S)N1CCN(CCN=CC2=C(O)CC(c3ccc(Cl)cc3)CC2=O)CC1 (configuration not stated),.,.,.,.,.,.,/,/
Cc1ccc2c(c1)C(=O)c1c(C(=O)O)cccc1-2,.,.,.,.,.,.,/,/
COCCn1c(C)cc(C(=O)CSc2nc3ccccc3c(=O)n2Cc2ccco2)c1C,.,.,.,.,.,.,.,.
CCn1c(COC(=O)CNC(=O)c2cc(OC)c(OC)c(OC)c2)nc2cc(S(=O)(=O)N(C)C)ccc21,.,.,/,.,/,.,/,/
COc1ccc(C2=NN3C(C2)c2ccccc2OC32C(=O)N(C)c3ccccc32)cc1 (configuration not stated),.,.,.,.,.,.,.,.
CN(C)c1ccccc1C(=O)c1ccccc1N(C)C,.,.,.,.,.,.,/,/
SMILES,Jurkat NFkB inh,697 NFkB inh,VIM-2 inhibitor,Mdm2 MdmX PPI,IMP-1 inhibitor,aSyn UTR inh,Jurkat NFkB conf,697 NFkB conf
CCNC(=S)Nc1cccc([N+](=O)[O-])c1,.,.,.,.,.,.,/,/
O=S(=O)(c1ccccc1S(=O)(=O)N1CCCCC1)N1CCCCC1,.,.,.,.,.,.,/,/
Cc1coc2cc3oc(=O)c(CCC(=O)N[C@@H](CCCNC(N)=O)C(=O)O)c(C)c3cc12,.,.,.,.,.,.,/,/
COc1ccc2c(c1OC)C(=O)OC2Nc1nc2ccccc2s1 (configuration not stated),.,.,.,.,.,.,/,/
O=C(/C=C/c1ccccc1)NC(NC(=S)Nc1ccc(C(=O)O)cc1)C(Cl)(Cl)Cl (configuration not stated),.,.,.,.,.,.,/,/
CS(=O)(=O)n1nc(-c2ccc(Cl)cc2)nc1N,.,.,.,.,.,.,/,/
CCc1ccc(OCc2nc(-c3ccccn3)no2)c(Br)c1,.,.,.,.,.,.,/,.
O=C(C1CCC(=O)N(C2CC2)C1)N1CCC(Oc2cccc(C(F)(F)F)c2)CC1 (configuration not stated),.,.,.,.,.,.,/,/
CCCCOC(=O)CCCN1C(=O)/C(=C2\SC(=S)N(CCCC(=O)OCCCC)C2=O)SC1=S,.,.,.,.,.,.,/,/
CCN(CC)S(=O)(=O)c1cccc(NC(=O)CNc2cccc(S(=O)(=O)N3CCCC3)c2)c1,56,43,.,.,.,.,58,67
Cc1cccc(C(=O)Nc2ccc3ccccc3c2)c1,.,.,.,.,.,.,.,.
Cc1ccc(NC(=O)C(=O)c2c[nH]c3ccccc23)cc1,.,.,.,.,.,.,.,.
CCCCCCn1ccc(=N)cc1,62.7,72.3,.,.,.,.,56.2,73.5
COc1ccc(-c2c[n+]3c(n2-c2ccccc2)SCC3)cc1,.,.,.,.,.,.,/,/
Cc1cc(C(=O)NC2CCCc3c2cnn3-c2cccc(C)c2C)n(C)n1 (configuration not stated),71.8,76.8,.,.,.,.,78.1,95.6
COC(C[C@@H](O)C[C@@H](O)[C@@H](C)OCc1ccccc1)OC,.,.,/,.,/,.,/,/
O=C(Nc1ccc2ccccc2c1)c1onc2c1CCCC2,.,.,.,.,.,.,.,.
C=CCn1c(SC(C)C(=O)NCCC2=CCCCC2)nc2ccccc2c1=O (configuration not stated),.,.,.,.,.,.,/,/
CC(C)(C)Cc1nnc(NS(=O)(=O)c2ccc([N+](=O)[O-])cc2)s1,.,.,.,.,.,.,/,/
O=C(N=c1nc2ccccn2s1)c1ccccc1,.,.,/,.,/,.,.,.
Cc1nn2cc(-c3ccc(-c4ccccc4)cc3)nc2s1,.,.,.,.,.,.,/,.
Cc1nn(Cc2noc(C(=O)NCc3ccc4c(c3)OCO4)n2)c(C)c1Br,.,.,.,.,.,.,/,/
COc1ccc(/C=C/C(=O)NC(=S)NCc2ccccc2)cc1OC,.,.,.,.,.,.,/,/
COc1ccc(CNC(=O)CN2C(=O)C(c3ccccc3)Oc3cccnc32)cc1 (configuration not stated),.,.,.,.,.,.,/,/
Cc1cccn2c(NC(=O)c3ccccc3F)c(-c3ccccc3)nc12,.,.,.,.,.,.,/,/
Cc1ccc(NC(=O)N2CCc3ccccc32)cc1C,.,.,.,.,.,.,.,.
CCN(CC)S(=O)(=O)c1ccc(/C(O)=C(\C#N)c2nc3ccccc3n2C)cc1,.,.,.,.,.,.,/,/
CCCN1CCC(=NNc2ccc(S(=O)(=O)N3CCOCC3)cc2[N+](=O)[O-])CC1,64,.,.,.,.,64,.,/
O=[N+]([O-])c1ccc(/C=C/c2ccc3ccccc3n2)cc1,.,.,.,.,.,.,/,.
COc1ccc2c(c1)cc(C(=O)N[C@@H](CCSC)C(=O)N1CCC(C(=O)O)CC1)n2C,.,.,.,.,.,.,/,/
